Our source for the logP and IC50 values is ChEMBL document CHEMBL1126571, “Isocyanines and pseudoisocyanines as a novel class of potent noradrenaline transport inhibitors: synthesis, detection, and biological activity” (J Med Chem, 1993).

Molecules are shown by their SMILES.

Series [1] can be described thus: Partition coefficient (logP). The settings on record: octanol/water. It is filed as physicochemical. Put shortly: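 Shake-flask octanol/water partition: compound diluted from ethanolic stock to 20 μmol/L in octanol-saturated sodium phosphate buffer (10 mmol/L, pH 7.4). Absorbance read before and after shaking 2 h at 21 °C with buffer-saturated 1-octanol (buffer:octanol volume ratio f), phases split by centrifugation. P = (Ao − Ax)/Ax × f. Read at 520 nm (pseudoisocyanines) or 565 nm (isocyanines); SEM, n = 4.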

The subject of another series is PC-12. Nature of the series: Tested for the inhibition of neuronal type of noradrenaline uptake in clonal PC12 cells. As to conditions: Rattus norvegicus. Format: functional, cell-based.
For another series, the system named is CAKI-1. The series is described as follows: Tested for the inhibition of extraneuronal [3H]norepinephrine uptake in Caki-1 cells. It is filed as functional, cell-based. The settings on record: Homo sapiens, CAKI-1, 15 min. Put shortly:
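Human renal carcinoma Caki-1 monolayers expressing extraneuronal noradrenaline transport. Preincubated 20 min at 37 °C in HEPES buffer pH 7.4 with U-0521 and pargyline (10 μmol/L each) and ascorbate 1 mmol/L, then incubated 15 min at 37 °C with 100 nmol/L [3H]noradrenaline. Inhibitor present throughout. Cells rinsed ice-cold, read by scintillation. Specific uptake is the fraction sensitive to 100 μmol/L O-methylisoprenaline. IC50 from Hill fit, geometric mean with 95% confidence limits.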

`CC[n+]1c(Cc2ccc3ccccc3[n+]2CC)ccc2ccccc21`: in series [1], the log partition coefficient (logP) – broadly, a log measure of how a compound divides between an organic and an aqueous phase – was determined as 0.65. Further, the IC50 (as a rule, the midpoint of a concentration-inhibition curve) was 3000 nM in the series on PC-12 and 12 nM in the series on CAKI-1.
For `C[n+]1c(Cc2ccc3ccccc3[n+]2C)ccc2ccccc21`, in series [1], the log partition coefficient (logP) was found to be 0.34. The IC50 with CAKI-1 was determined as 94 nM.
In the same order, the values of `CN1C=C/C(=C/c2ccc3ccccc3[n+]2C)c2ccccc21` are 0.81 and 100 nM.
In the same order, the values of `CC[n+]1c(Cc2ccc3ccccc3[n+]2C(C)C)ccc2ccccc21` are 0.84 and 13 nM.
In the same order, the values of `CCN1/C(=C\c2cc[n+](CC)c3ccccc23)C=Cc2ccccc21` are 0.86 and 29 nM.
Turning to `CC(C)[n+]1ccc(/C=C2/C=Cc3ccccc3N2C)c2ccccc21`, the logP in series [1] amounted to 0.92. This compound yielded a 50% inhibitory concentration (IC50) in the series on CAKI-1 of 51 nM.
Compound `CC(C)N1/C(=C\c2cc[n+](C(C)C)c3ccccc23)C=Cc2ccccc21` [DISPROCYNIUM24] showed a lipophilicity (logP) in series [1] of 1.16. The compound also had a concentration for half-maximal inhibition (IC50) in the series with CAKI-1 of 14 nM.
